In ChEMBL document CHEMBL4321859, “Unforeseen Possibilities To Investigate the Regulation of Polyamine Metabolism Revealed by Novel C-Methylated Spermine Derivatives” (J Med Chem, 2019):

What was measured:
[1] = tested on: DU-145; assay: Downregulation of intracellular putrescine level in human DU145 Cells assessed per ug DNA at 100 uM after 3 days by HPLC method (reference value: 19 +/- 2 pmol/ug); type: functional
Procedure, shortened: (§1)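 DU145 cells exposed to 100 μM analogue for 6 h or 3 days, with or without 1 mM aminoguanidine. Cells were lysed in 50 mM potassium phosphate pH 7.2 with EDTA, Triton X-100 and DTT. Lysate was mixed with sulphosalicylic acid containing diaminoheptane as internal standard. Polyamines, analogue and MeSpd were measured by HPLC and normalized to DNA (PicoGreen), expressed as pmol/μg DNA. Means ± SD, n = 3.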

[2] = tested on: DU-145; assay: Downregulation of intracellular spermine level in human DU145 Cells at 100 uM after 3 days by HPLC method (reference value: 102 +/- 4 pmol/ug); type: functional; procedure, shortened: as §1
[3] = tested on: DU-145; assay: Downregulation of intracellular spermine level in human DU145 Cells assessed per ug DNA at 100 uM after 3 days in presence of SSAO inhibitor aminoguanidine by HPLC method (reference value: 157 +/- 8 pmol/ug); type: functional; procedure, shortened: as §1
[4] = tested on: DU-145; assay: Downregulation of intracellular spermidine level in human DU145 Cells assessed per ug DNA at 100 uM after 6 hrs by HPLC method (reference value: 134 +/- 7 pmol/ug); type: functional; procedure, shortened: as §1
[5] = Drug level in human DU145 cells assessed per ug DNA at 100 uM after 6 hrs by HPLC method; type: ADME, cell-based; settings: du-145, 6 h; procedure, shortened: as §1
[6] = tested on: DU-145; assay: Cytotoxicity against human DU145 cells at 100 uM after 3 days; type: cell-based; settings: du-145, 72 h
Procedure, shortened: (§2)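 DU145 cells grown in high-glucose DMEM with 10% heat-inactivated FBS, 2 mM L-glutamine and gentamycin at 37 °C, 5% CO2. Treated 3 days with 100 μM analogue, with or without 1 mM aminoguanidine. Cells harvested by trypsinization and counted electronically (Coulter counter). Means ± SD, n = 3.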

[7] = Drug uptake in human DU145 cells assessed as reduction in [14C]-spermine uptake at 1 to 100 uM by competition based assay; type: ADME, cell-based; settings: du-145, 100 µM
[8] = tested on: DU-145; assay: Downregulation of intracellular putrescine level in human DU145 Cells assessed per ug DNA at 100 uM after 6 hrs by HPLC method (reference value: 40 +/- 2 pmol/ug); type: functional; procedure, shortened: as §1
[9] = tested on: DU-145; assay: Downregulation of intracellular spermidine level in human DU145 Cells assessed per ug DNA at 100 uM after 3 days by HPLC method (reference value: 123 +/- 3 pmol/ug); type: functional; procedure, shortened: as §1
[10] = tested on: DU-145; assay: Downregulation of intracellular N1-acetylspermidine level in human DU145 cells assessed per ug DNA at 100 uM after 6 hrs by HPLC method (Rvb < 3 pmol/ug); type: functional; procedure, shortened: as §1
[11] = tested on: DU-145; assay: Downregulation of intracellular N1-acetylspermidine level in human DU145 cells assessed per ug DNA at 100 uM after 3 days in presence of SSAO inhibitor aminoguanidine by HPLC method (reference value: 3 +/- 1 pmol/ug); type: functional; procedure, shortened: as §1
[12] = Drug level in human DU145 cells at 100 uM in presence of SSAO inhibitor aminoguanidine after 3 days by HPLC method; type: ADME, cell-based; settings: du-145, 72 h; procedure, shortened: as §1
[13] = Drug metabolism in human DU145 cells at 100 uM assessed as methylspermidine metabolite level assessed per ug DNA in presence of SSAO inhibitor aminoguanidine after 3 days by HPLC method; type: ADME, cell-based; settings: du-145, 72 h; procedure, shortened: as §1
[14] = biological target: Peroxisomal N(1)-acetyl-spermine/spermidine oxidase (Homo sapiens, UniProt Q6QHF9); assay: (§3) Inhibition of recombinant human APAO at 50 uM using N1-acetylspermidine level as substrate relative to control; settings: 50 µM
Procedure, shortened: (§4)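 Competition with natural substrate at fixed 50 μM: spermine for purified bovine plasma SSAO and human recombinant SMOX, N1-acetylspermidine for human recombinant APAO. Analogue tested at 50 μM, with activity expressed relative to reaction without analogue.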

[15] = tested on: DU-145; assay: Downregulation of intracellular N1-acetylspermidine level in human DU145 cells assessed per ug DNA at 100 uM after 3 days by HPLC method (reference value: 3 pmol/ug); type: functional; procedure, shortened: as §1
[16] = tested on: DU-145; assay: Cytotoxicity against human DU145 cells at 100 uM in presence of SSAO inhibitor aminoguanidine after 3 days; type: cell-based; settings: du-145, 72 h; procedure, shortened: as §2
[17] = tested on: DU-145; assay: Downregulation of intracellular spermine level in human DU145 Cells at 100 uM after 6 hrs by HPLC method (reference value: 106 +/- 4 pmol/ug); type: functional; procedure, shortened: as §1
[18] = Drug level in human DU145 cells assessed per ug DNA at 100 uM after 3 days by HPLC method; type: ADME, cell-based; settings: du-145, 72 h; procedure, shortened: as §1
[19] = Drug metabolism in human DU145 cells at 100 uM assessed as methylspermidine metabolite level assessed per ug DNA after 3 days by HPLC method; type: ADME, cell-based; settings: du-145, 72 h; procedure, shortened: as §1
[20] = tested on: DU-145; assay: Downregulation of intracellular spermidine level in human DU145 Cells assessed per ug DNA at 100 uM after 3 days in presence of SSAO inhibitor aminoguanidine by HPLC method (reference value: 175 +/- 5 pmol/ug); type: functional; procedure, shortened: as §1
[21] = Drug metabolism in human DU145 cells at 100 uM assessed as methylspermidine metabolite level assessed per ug DNA after 6 hrs by HPLC method; type: ADME, cell-based; settings: du-145, 6 h; procedure, shortened: as §1
[22] = biological target: APAO (peroxisomal N(1)-acetyl-spermine/spermidine oxidase) (Homo sapiens, UniProt Q6QHF9); assay: as §3; settings: recombinant human APAO, probe N1-acetylspermidine; procedure, shortened: as §4
[23] = biological target: T1, Amine oxidase [copper-containing] 3 (Bos taurus, UniProt Q9TTK6); assay: Substrate activity at bovine plasma SSAO at 5 mM relative to spermine; type: ADME; settings: cattle, 5000 µM
T1 sequence (Q9TTK6 whole entry): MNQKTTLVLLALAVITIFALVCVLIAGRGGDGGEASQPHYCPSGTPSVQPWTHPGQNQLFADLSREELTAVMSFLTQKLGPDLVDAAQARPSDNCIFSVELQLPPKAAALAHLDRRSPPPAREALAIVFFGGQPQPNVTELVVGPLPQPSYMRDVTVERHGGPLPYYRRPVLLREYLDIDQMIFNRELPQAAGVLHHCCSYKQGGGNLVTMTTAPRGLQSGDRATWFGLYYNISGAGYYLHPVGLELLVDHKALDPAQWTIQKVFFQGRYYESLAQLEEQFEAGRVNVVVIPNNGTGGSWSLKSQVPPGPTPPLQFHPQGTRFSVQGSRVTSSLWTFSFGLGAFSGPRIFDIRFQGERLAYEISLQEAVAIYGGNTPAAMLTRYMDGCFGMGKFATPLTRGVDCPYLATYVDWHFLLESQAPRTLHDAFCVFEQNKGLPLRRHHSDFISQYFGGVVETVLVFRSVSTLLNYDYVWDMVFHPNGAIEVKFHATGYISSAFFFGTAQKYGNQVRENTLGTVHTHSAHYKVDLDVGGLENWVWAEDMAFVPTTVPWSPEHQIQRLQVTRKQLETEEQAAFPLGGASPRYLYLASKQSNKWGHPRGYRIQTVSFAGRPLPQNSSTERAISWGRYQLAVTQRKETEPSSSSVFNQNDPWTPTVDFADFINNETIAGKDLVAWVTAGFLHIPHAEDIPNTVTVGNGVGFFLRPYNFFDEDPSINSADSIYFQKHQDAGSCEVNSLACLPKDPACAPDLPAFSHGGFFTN
Procedure, shortened: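 Purified bovine plasma SSAO given analogue as substrate at 5 mM, the same saturating concentration used for spermine. Activity compared with spermine. Means ± SD, n = 3.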

Peroxisomal N(1)-acetyl-spermine/spermidine oxidase, sequence (Q6QHF9 whole entry): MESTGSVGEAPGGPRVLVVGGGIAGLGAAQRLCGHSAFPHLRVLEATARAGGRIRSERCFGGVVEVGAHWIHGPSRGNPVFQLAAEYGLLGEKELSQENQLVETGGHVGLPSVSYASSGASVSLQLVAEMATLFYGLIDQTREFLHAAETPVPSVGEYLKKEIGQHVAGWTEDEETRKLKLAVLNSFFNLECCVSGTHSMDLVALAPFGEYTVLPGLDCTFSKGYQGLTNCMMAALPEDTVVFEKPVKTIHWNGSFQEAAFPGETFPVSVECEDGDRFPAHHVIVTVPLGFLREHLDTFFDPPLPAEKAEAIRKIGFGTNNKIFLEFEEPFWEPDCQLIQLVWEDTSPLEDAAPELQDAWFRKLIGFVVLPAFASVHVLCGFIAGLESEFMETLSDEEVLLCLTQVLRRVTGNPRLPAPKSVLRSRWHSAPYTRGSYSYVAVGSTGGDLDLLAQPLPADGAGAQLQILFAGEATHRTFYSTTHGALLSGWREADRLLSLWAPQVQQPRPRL
APAO (peroxisomal N(1)-acetyl-spermine/spermidine oxidase), sequence (Q6QHF9 whole entry): as above

| Drug uptake [5] [pmol] | Activity [7] | Drug uptake [12] [pmol] | Drug metabolism [13] [pmol] | inhibition (INH) [14] | Drug uptake [18] [pmol] | Drug metabolism [19] [pmol] | Compound | Activity [1] [pmol] | Activity [2] [pmol] | Activity [3] [pmol] | Activity [4] [pmol] | Activity [6] | Activity [8] [pmol] | Activity [9] [pmol] | Activity [10] [pmol] | Activity [15] [pmol] | Activity [16] | Activity [17] [pmol] | Activity [20] [pmol] | other results |
| --- | --- | --- | --- | --- | --- | --- | --- | --- | --- | --- | --- | --- | --- | --- | --- | --- | --- | --- | --- | --- |
| 70 | Active | 217 | 10 | Not Active | 168 | 4 | CC(N)CCNCCCCNCCC(C)N (stereo unspecified) | <3 | 27 | 19 | 105 | Non-Toxic | 15 | 13 | 5 | <3 | Non-Toxic | 84 | 3 | Activity [11]: <3 pmol |
| 26 | Active | 191 | 44 |  | 29 | 116 | CC(CCN)NCCCCNC(C)CCN (stereo unspecified) | 12 | 69 | 68 | 79 | Non-Toxic | 27 | 34 | 3 | <3 | Non-Toxic | 80 | 31 | Drug metabolism [21]: 34 pmol; inhibition at 50 µM [22]: 45%; Activity [23]: 30% |
| 59 | Active | 222 |  | Not Active | 147 | 20 | CC(CN)CNCCCCNCC(C)CN (stereo unspecified) | <3 | 40 | 33 | 99 | Non-Toxic | 10 | 13 | 4 |  | Non-Toxic | 76 | <3 |  |
|  | Active |  |  |  |  |  | NCCCNCCCCNCCCN [SPERMINE] |  |  |  |  | Non-Toxic |  |  |  |  | Toxic |  |  |  |
